The source of these data is ChEMBL document CHEMBL4480439, “Fuscasins A-D, Cycloheptapeptides from the Marine Sponge Phakellia fusca” (J Nat Prod, 2019).

For one series, the system named is HeLa. Briefly: Cytotoxicity against human HeLa cells assessed as reduction in cell viability up to 20 uM after 72 hrs by CCK8 assay. It is filed as functional, cell-based. Put shortly: (§1)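 Cells grown at 37 °C in DMEM with 10% FBS and antibiotics, seeded at 3 × 10³ cells/well, and exposed to compound for 72 h. CCK-8 reagent was then added for 1 h at 37 °C in 5% CO₂, and OD was read at 450 nm. IC50 was obtained by fitting a log(inhibitor)-response model.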
(In general: Tetrazolium assays rely on reduction of a dye to a coloured formazan, in cell work by metabolically active cells.)

For series [1], the system named is HepG2. Briefly: Cytotoxicity against human HepG2 cells assessed as reduction in cell viability after 72 hrs by CCK8 assay. It is filed as functional, cell-based. Particulars: HepG2, 72 h. Put shortly: as §1
For another series, the system named is NCI-H460. Briefly: Cytotoxicity against human NCI-H460 cells assessed as reduction in cell viability up to 20 uM after 72 hrs by CCK8 assay. In kind it is functional, cell-based. The method, boiled down: (§2)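 Cells maintained in RPMI 1640 with 10% FBS and antibiotics, plated at 3 × 10³ cells/well, and treated for 72 h. After 1 h incubation with CCK-8 at 37 °C in 5% CO₂, absorbance was recorded at 450 nm. IC50 came from a log(inhibitor)-response curve fit.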

In the next series the test system is PC-9. Briefly: Cytotoxicity against human PC9 cells assessed as reduction in cell viability up to 20 uM after 72 hrs by CCK8 assay. It is filed as functional, cell-based. The method, boiled down: as §2
The subject of a further series is MCF7. Briefly: Cytotoxicity against human MCF7 cells assessed as reduction in cell viability up to 20 uM after 72 hrs by CCK8 assay. It is filed as functional, cell-based. Put shortly: as §1
The next series has as its system H9c2. Briefly: Cytotoxicity against rat H9c2 cells assessed as reduction in cell viability up to 100 uM after 72 hrs by CCK8 assay. It is filed as cell-based. Conditions: h9c2, 72 h. Put shortly:
as §1

The test system of another series is SW480. Briefly: Cytotoxicity against human SW480 cells assessed as reduction in cell viability up to 20 uM after 72 hrs by CCK8 assay. It is filed as functional, cell-based. The method, boiled down:
as §2

Series [2] has as its system HepG2. Briefly: Cytotoxicity against human HepG2 cells assessed as reduction in cell viability up to 20 uM after 72 hrs by CCK8 assay. In kind it is functional, cell-based. Put shortly: as §1

The source made the active and inactive calls. The rule behind the calls is not given here. Residues, ends and D or L forms follow the SMILES beside them.

On to `CC(C)C[C@@H]1NC(=O)[C@H](C(C)C)NC(=O)[C@H](Cc2ccccc2)N2C(=O)C[C@H](NC(=O)[C@@H]3CCCN3C(=O)[C@@H]3CCCN3C(=O)[C@@H]3CCCN3C1=O)C2=O`, for which the outcome in the series on HeLa, in the series on NCI-H460, in the series on PC-9, in the series with MCF7 and in the series with SW480 was inactive. The half-inhibitory concentration (IC50) (as a rule, the concentration that inhibits the measured activity by half) in the series with HepG2 [1] amounted to 4.6 µM. Also, the Activity result in the series on H9c2 is “Non-Toxic”.
As for `CC(C)C[C@@H]1NC(=O)[C@H](Cc2ccc(O)cc2)NC(=O)[C@H](CC(=O)O)NC(=O)[C@@H]2CCCN2C(=O)[C@H](CC(C)C)NC(=O)[C@@H]2CCCN2C(=O)[C@H](CC(C)C)NC1=O` (cyclo(DYLLPLP)), the result in the series on HepG2 [2] was inactive.
Regarding `CC(C)C[C@@H]1NC(=O)[C@H](C)NC(=O)[C@@H]2CCCN2C(=O)[C@H](C)NC(=O)[C@H](Cc2ccc(O)cc2)NC(=O)[C@@H]2CCCN2C(=O)[C@H](Cc2ccc(O)cc2)NC1=O` (cyclo(ALYPYAP)), the outcome in the series with HepG2 [2] was inactive.
With `CC(C)C[C@@H]1NC(=O)[C@H](C)NC(=O)[C@H](Cc2ccc(O)cc2)NC(=O)[C@H](CCCNC(=N)N)NC(=O)[C@H](CC(N)=O)NC(=O)[C@H](C(C)C)NC(=O)[C@@H]2CCCN2C1=O` (cyclo(ALPVNRY)), the outcome in the series on HepG2 [2] was inactive.
